Measurements reported in the RNAGym collection of RNA variant scans (doi:10.1126/science.aae0568).
This sample holds only a part of the variants without activity.

B1: tRNA (parent)
chain: GUUCCGUUGGCGUAAUGGUAACGCGUCUCCCUCCUAAGGAGAAGACUGCGGGUUCGAGUCCCGUACGGAACG

Variants of: B1
Assay: yeast fitness relative to wild type (ratio to wild type); higher = fitter; tRNA-Arg(CCU), competitive growth, 37 C, YPD
Method in brief: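 Variants of the tRNA-Arg(CCU) gene, chemically synthesised with a 3% per-site mutation rate at 69 sites, were placed at the native genomic locus in Saccharomyces cerevisiae. The pooled strains were competed in YPD at 37°C for 24 hours in six parallel replicates. Gene amplicons from the start population and from each end population were read by 100-nucleotide paired-end sequencing. Darwinian fitness relative to wild type came from changes in genotype frequencies; genotypes needed ≥ 100 starting reads, and estimates < 0.5 were set to 0.5.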
In the case of G18A G23A C33A U64C, the yeast fitness is reported as 0.789.
G18C C24U C30G showed a yeast fitness of no more than 0.5.
Work on G17C U28G G48A A69C yielded a yeast fitness of no more than 0.5.
For U16G A36G A65G, the yeast fitness was no more than 0.5.
G18C U47C showed a yeast fitness of 0.658.
With G17C C29U the yeast fitness was 0.545.
Work on G17C G18C G44C U59A yielded a yeast fitness of no more than 0.5.
Variant U16G C30G C55G has a yeast fitness of no more than 0.5.
With U16C G50C C66U the yeast fitness was 0.584.
In the case of G17A G18A C61A, the yeast fitness is reported as no more than 0.5.
With G17A C22G C27A G63A the yeast fitness was 0.538.
Variant G17A C22U has a yeast fitness of 0.737.
Variant U16G G38C has a yeast fitness of 0.653.
U16G C27U U28A G52C U54A C66U showed a yeast fitness of no more than 0.5.
Variant G18C G52C C60U has a yeast fitness of 0.591.
G18A A21U U32A C62G A65G showed a yeast fitness of no more than 0.5.
With G17C U54A G56C the yeast fitness was no more than 0.5.
Work on U19A A43U A45C G67C yielded a yeast fitness of no more than 0.5.
In the case of G17C C46A A65C, the yeast fitness is reported as no more than 0.5.
Variant G18C A57U has a yeast fitness of 0.555.
With U16C G58A U59C the yeast fitness was 0.555.
For U16G C29U C30U, the yeast fitness was no more than 0.5.
Variant G18A C24G G56A C66U has a yeast fitness of no more than 0.5.
Variant G18A A20G has a yeast fitness of 0.613.
Variant G18A A20U has a yeast fitness of 0.721.
G18C C34U A69C showed a yeast fitness of no more than 0.5.
U16C G18A C34G G39A C62G showed a yeast fitness of no more than 0.5.
Variant G17A C24U C34A A40G C61U A69U has a yeast fitness of no more than 0.5.
U16G U26A C34U G50A A69U showed a yeast fitness of 0.551.
With G18C C24A A36U the yeast fitness was no more than 0.5.
In the case of G17A C22A A45C C46U, the yeast fitness is reported as 0.578.
U16G A20U C60G gave a yeast fitness of no more than 0.5.
Work on U16C C34G C55U yielded a yeast fitness of no more than 0.5.
G17C C22G C55G C60A gave a yeast fitness of no more than 0.5.
Work on U16G G41C A45U G51A C61U A70C yielded a yeast fitness of 0.639.
For G17C C22G C24A C62A A70C, the yeast fitness was 0.57.
Work on G18A U59A yielded a yeast fitness of 0.76.
In the case of G17U A57G A69C, the yeast fitness is reported as no more than 0.5.
G17C C24U C46G C62G gave a yeast fitness of 0.572.
G17A C22U C46U C66U A70C gave a yeast fitness of no more than 0.5.
In the case of G18C G25C U28G A42G, the yeast fitness is reported as no more than 0.5.
For G17C C24G U28A C30U A65U, the yeast fitness was no more than 0.5.
Work on U16G G41A A69U yielded a yeast fitness of 0.527.
U16G C22A C62A showed a yeast fitness of no more than 0.5.
With G18C C24G U35C G50C C55G G67C the yeast fitness was no more than 0.5.
For G17C U47G G67A A69U, the yeast fitness was 0.55.
In the case of U16C C34G G51A, the yeast fitness is reported as 0.534.
G17C U53A C60A G67A gave a yeast fitness of no more than 0.5.
Work on G18A C24U G56A yielded a yeast fitness of 0.674.
G17A C29G A45G C61U showed a yeast fitness of no more than 0.5.
For G17A A57G, the yeast fitness was 0.906.
Variant U16C G52C A70G has a yeast fitness of no more than 0.5.
G17C U47G gave a yeast fitness of no more than 0.5.
U16G C22A C61A showed a yeast fitness of no more than 0.5.
U16G C34G A42G C49G C62U A69C gave a yeast fitness of 0.506.
For G18A G39U G48A C61G, the yeast fitness was no more than 0.5.
G18C G23A G25C A37G A43C C55G C62G gave a yeast fitness of no more than 0.5.
G17C C46U G68A gave a yeast fitness of no more than 0.5.
Work on G18A A36C yielded a yeast fitness of 0.503.
Work on G17A C22G C29U G51C C55G yielded a yeast fitness of no more than 0.5.
With G17A G23A C66A the yeast fitness was 0.776.
With G18C G68C the yeast fitness was 0.556.
In the case of U16G C24U C49G C66U, the yeast fitness is reported as no more than 0.5.
G17A C24U gave a yeast fitness of 0.778.
G17A C30A gave a yeast fitness of 0.71.
U16G C29U C46U G67C A69U showed a yeast fitness of 0.521.
Work on G17A A20G C27G A36C A65U yielded a yeast fitness of no more than 0.5.
Variant G17C C29U A37C A69U has a yeast fitness of no more than 0.5.
Variant G17C A20C has a yeast fitness of 0.54.
In the case of U16G C24U C49G C55G, the yeast fitness is reported as no more than 0.5.
With G18C C29U C30U A37G C49U G67A the yeast fitness was no more than 0.5.
Work on G18A A40G A70C yielded a yeast fitness of no more than 0.5.
With U16G U26G A36G G68C the yeast fitness was 0.629.
Variant G18A C24G C66U has a yeast fitness of no more than 0.5.
Variant G18C C22G G38A has a yeast fitness of no more than 0.5.
For G17A A37C C55U, the yeast fitness was 0.56.
Variant G18C A42U G48C U64C has a yeast fitness of no more than 0.5.
Work on G17A C22U C27A C30G yielded a yeast fitness of no more than 0.5.
Variant U19A A36C G51C U59A has a yeast fitness of no more than 0.5.
U16G U28G C34U C49U G63C showed a yeast fitness of no more than 0.5.
Variant G18A U32C A69C has a yeast fitness of 0.549.
Work on G17A C22A A45C C46U C49U yielded a yeast fitness of no more than 0.5.
Work on G17C C34U C61U yielded a yeast fitness of 0.55.
G17U A37U gave a yeast fitness of no more than 0.5.
For G17A U26C C61U G67A, the yeast fitness was no more than 0.5.
With G18A C30U A45C G52C the yeast fitness was no more than 0.5.
In the case of G17A G56C, the yeast fitness is reported as 0.527.
U16G A65U A70U gave a yeast fitness of 0.64.
Variant G18C C31G G44C has a yeast fitness of 0.658.
G17C C27U A65C showed a yeast fitness of 0.54.
For G17C U35C C60U, the yeast fitness was no more than 0.5.
Variant G17C G48A has a yeast fitness of 0.685.
With U16C U32A the yeast fitness was 0.682.
For U16C U32C, the yeast fitness was 0.918.
With U16C G17C C22G the yeast fitness was 0.534.
In the case of G17C U19A C49G A69G, the yeast fitness is reported as no more than 0.5.
G17C G50C showed a yeast fitness of 0.536.
G17A G25A C31G G68A gave a yeast fitness of no more than 0.5.
In the case of G17C U26C C46U A65C, the yeast fitness is reported as no more than 0.5.
Work on G17A C30G G67C yielded a yeast fitness of no more than 0.5.
With U16C U59A the yeast fitness was 0.852.
With G18A A21C C33G A37U U64G the yeast fitness was no more than 0.5.
With U16C C62U the yeast fitness was 1.
G18C G25C U47C gave a yeast fitness of no more than 0.5.
G18A A21U C49A C60G A70U showed a yeast fitness of no more than 0.5.
G17A C31A C33U U59G A65C showed a yeast fitness of no more than 0.5.
Work on U16G A20U G38A yielded a yeast fitness of 0.538.
G17A A21C A42C gave a yeast fitness of no more than 0.5.
G18A A36G A42U gave a yeast fitness of 0.691.
With G18C C22G G56A the yeast fitness was 0.568.
G17C A37C gave a yeast fitness of 0.644.
U16C U47C C60U C62A showed a yeast fitness of no more than 0.5.
In the case of G17C A20U C66A, the yeast fitness is reported as no more than 0.5.
Variant G18A A40G C62A A65U C66U has a yeast fitness of no more than 0.5.
In the case of G17A A37C, the yeast fitness is reported as 0.681.
With G17C G25A C49A A69U the yeast fitness was no more than 0.5.
In the case of G17A C22G U28A C31G C55A G68C, the yeast fitness is reported as no more than 0.5.
U16C C49G C62U gave a yeast fitness of 0.528.
Work on G18C G67A A69C yielded a yeast fitness of no more than 0.5.
With U16G C66U A69C the yeast fitness was 0.728.
In the case of G18C G44A, the yeast fitness is reported as 0.604.
For G17A C22G C27A, the yeast fitness was 0.579.
Work on U16C U32C C49A yielded a yeast fitness of 0.617.
G18A A37C C55U A57G gave a yeast fitness of no more than 0.5.
Variant G18C G50A has a yeast fitness of 0.609.
In the case of U16G A36C G39C G63A A65U, the yeast fitness is reported as no more than 0.5.
Work on U16C G58C yielded a yeast fitness of 1.06.
G18C C24U C66U gave a yeast fitness of no more than 0.5.
Variant G18C G41C C62G has a yeast fitness of no more than 0.5.
In the case of G18C C30U U32A C34G A45C U47G A57G, the yeast fitness is reported as 0.688.
With G17C A40G A42C A45U U54C the yeast fitness was no more than 0.5.
For G17A A69C, the yeast fitness was 0.721.
For G17A A69G, the yeast fitness was 0.813.
Work on G18A C31U yielded a yeast fitness of 0.663.
G18A C31G gave a yeast fitness of 0.666.
Variant G18U A21U G52A has a yeast fitness of no more than 0.5.
For G18A G25A A70G, the yeast fitness was 0.54.
Work on G18A A21U A37U A42U C46A G58C U64A yielded a yeast fitness of no more than 0.5.
With G18U U26A C66A A70U the yeast fitness was 0.536.
Work on G17C C27G U28C A65U yielded a yeast fitness of no more than 0.5.
With G18A C22G C24G the yeast fitness was no more than 0.5.
In the case of G17A C22G C33U C62A, the yeast fitness is reported as no more than 0.5.
With U16C C49A the yeast fitness was 0.731.
For G18C A57U G67C, the yeast fitness was no more than 0.5.
G17A C60U gave a yeast fitness of 0.594.
G17C C22G C24A C62A C66U showed a yeast fitness of no more than 0.5.
G17C G23U U28A C31G A65G gave a yeast fitness of no more than 0.5.
G18C G23A G25C U35C A37G A43C C55G G68A gave a yeast fitness of no more than 0.5.
With G18A C30U A40G G68C the yeast fitness was no more than 0.5.
G17A G63C showed a yeast fitness of 0.579.
G17A G63A gave a yeast fitness of 0.744.
Work on U16G U59G yielded a yeast fitness of 0.78.
U16G U28C gave a yeast fitness of 0.862.
Variant G18C A20C C22U C31U C61U has a yeast fitness of no more than 0.5.
G18C C31G C55G A57C gave a yeast fitness of no more than 0.5.
Variant G18A A21C U32G has a yeast fitness of 0.614.
G18C C60A gave a yeast fitness of no more than 0.5.
With G18C C60U the yeast fitness was no more than 0.5.
Variant G18C C29U C30U C49U G67A has a yeast fitness of no more than 0.5.
U16C U19G C27G C34U A40U U53A A70U showed a yeast fitness of 0.674.
G17C U28G C29U A37C A65C showed a yeast fitness of no more than 0.5.
With G17U C30A A43U C66U the yeast fitness was no more than 0.5.
G18A U47C A57U gave a yeast fitness of no more than 0.5.
G18A U19C C27G C61A U64G gave a yeast fitness of no more than 0.5.
With G18A C55A C62G the yeast fitness was no more than 0.5.
For G17A C34G, the yeast fitness was 0.569.
For G17A A21G U28G, the yeast fitness was 0.608.
